Data as given in ChEMBL document CHEMBL1132450, “New natural sesquiterpenes as modulators of daunomycin resistance in a multidrug-resistant Leishmania tropica line” (1999).

Legend:
Leishmania tropica [1] = assay: The compound was tested for growth inhibition against DNM-R150 (Leishmania tropica) parasites, at a concentration of 30 uM; type: functional
Summary of the method: (§1)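 Multidrug-resistant L. tropica DNM-R150 line, kept under continuous 150 µM daunomycin and overexpressing a Pgp-like transporter. Parasites were grown at 28 °C in modified RPMI 1640 with 20% heat-inactivated fetal bovine serum and tested for growth sensitivity to the sesquiterpene.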

[2] = The compound was tested for binding activity against nucleotide-binding domain 2, with quenching at 50 uM
Summary of the method: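 Recombinant Leishmania Pgp-like transporter NBD2, expressed in E. coli M15 [pREP4] and affinity-purified, at 0.2–0.5 µM final in pH 8.5 potassium phosphate buffer with 1 M NaCl, glycerol, HECAMEG and 10 mM imidazole, 25 °C. Sesquiterpene in DMSO (≤2% final) titrated in. Intrinsic fluorescence read at 300–350 nm emission (288 nm excitation), corrected for inner-filter and dilution. Quenching at 50 µM was read graphically from the curve.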

Leishmania tropica [3] = assay: The compound was tested for growth inhibition against Wild type parasites, at a concentration of 15 uM; type: functional
Summary of the method: (§2)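 Wild-type L. tropica LRC clone, obtained by agar plating. Cultured at 28 °C in modified RPMI 1640 with 20% heat-inactivated fetal bovine serum. Growth sensitivity to the sesquiterpene was assessed.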

Leishmania tropica [4] = assay: The compound was tested for growth inhibition against DNM-R150 (Leishmania tropica) parasites, at a concentration of 15 uM; type: functional; summary of the method: as §1
Leishmania tropica [5] = assay: The compound was tested for growth inhibition against Wild type parasites, at a concentration of 30 uM; type: functional; summary of the method: as §2
Leishmania tropica [6] = assay: The compound was tested for growth inhibition against DNM-R150 (Leishmania tropica) parasites, at a concentration of 30 uM.; type: functional; summary of the method: as §1
Leishmania tropica [7] = assay: The compound was tested for growth inhibition against Wild type parasites, at a concentration of 30 uM.; type: functional; summary of the method: as §2
Leishmania tropica [8] = assay: The compound was tested for growth inhibition against Wild type parasites, at a concentration of 15 uM.; type: functional; summary of the method: as §2
Leishmania tropica [9] = assay: The compound was tested for growth inhibition against DNM-R150 (Leishmania tropica) parasites, at a concentration of 15 uM.; type: functional; summary of the method: as §1

Structure (SMILES) | Growth inhibition (Leishmania tropica [1]) | Quenching [2] | Growth inhibition (Leishmania tropica [3]) | Growth inhibition (Leishmania tropica [4]) | Growth inhibition (Leishmania tropica [5]) | Growth inhibition (Leishmania tropica [6]) | Growth inhibition (Leishmania tropica [7]) | Growth inhibition (Leishmania tropica [8]) | Growth inhibition (Leishmania tropica [9])
CCC(C)C(=O)OC[C@]12[C@H](OC(=O)c3ccccc3)[C@@H](OC(=O)C(C)CC)[C@@H]3[C@@H](O)[C@]1(OC3(C)C)[C@@](C)(O)C[C@H](O)[C@@H]2OC(C)=O (some centres undefined) | 92.6% | 27.5% | 5.3% | 83.1% | 4% | – | – | – | –
CCC(C)C(=O)OC[C@]12[C@@H](OC(=O)c3ccccc3)[C@H](OC(=O)c3cccnc3)[C@@H]3[C@@H](OC(C)=O)[C@]1(OC3(C)C)[C@@](C)(O)C[C@H](OC(C)=O)[C@@H]2OC(C)=O (some centres undefined) | – | 31.8% | – | – | – | 82.5% | 6.2% | 7.5% | 32.3%
CCC(C)C(=O)OC[C@]12[C@H](OC(=O)c3ccccc3)[C@@H](OC(C)=O)[C@@H]3[C@@H](OC(C)=O)[C@]1(OC3(C)C)[C@@](C)(O)C[C@H](O)[C@@H]2OC(=O)c1ccccc1 (some centres undefined) | 95.4% | – | 25.5% | 77.8% | 62.9% | – | – | – | –
CCC(C)C(=O)OC[C@@]12[C@@H](OC(C)=O)CC[C@](C)(O)[C@]13OC(C)(C)[C@H]([C@@H](OC(=O)c1cccnc1)[C@@H]2OC(=O)c1ccccc1)[C@H]3OC(C)=O (some centres undefined) | 96.1% | 34.3% | 6.9% | 92.9% | 13.8% | – | – | – | –
CCC(C)C(=O)OC[C@]12[C@H](OC(=O)c3ccccc3)[C@@H](OC(C)=O)[C@@H]3[C@@H](O)[C@]1(OC3(C)C)[C@@](C)(O)C[C@H](OC(C)=O)[C@@H]2OC(C)=O (some centres undefined) | – | 30.8% | – | – | – | 91.7% | 11.1% | 7.5% | 26.8%
CCC(C)C(=O)OC[C@]12[C@H](OC(=O)c3ccccc3)[C@@H](OC(C)=O)[C@@H]3[C@@H](O)[C@]1(OC3(C)C)[C@@](C)(O)C[C@H](OC(=O)c1cccnc1)[C@@H]2O (some centres undefined) | 88.3% | 31.1% | 9.3% | 20.8% | 8.4% | – | – | – | –
CC(=O)OC[C@@]12[C@@H](OC(C)=O)CC[C@](C)(O)[C@]13OC(C)(C)[C@H]([C@H](OC(C)=O)[C@H]2OC(=O)c1ccccc1)[C@H]3OC(C)=O | – | 27% | – | – | – | 49.8% | 16.9% | 13.5% | 16.3%
CCC(C)C(=O)OC[C@]12[C@H](OC(=O)c3ccccc3)[C@@H](OC(C)=O)[C@@H]3[C@@H](OC(C)=O)[C@]1(OC3(C)C)[C@@](C)(O)C[C@H](OC(C)=O)[C@@H]2OC(C)=O (some centres undefined) | – | 22.8% | – | – | – | 86.1% | 9.5% | 4.9% | 40.9%
CCC(C)C(=O)OC[C@]12[C@H](OC(=O)c3ccccc3)[C@@H](OC(C)=O)[C@@H]3[C@@H](O)[C@]1(OC3(C)C)[C@@](C)(O)C[C@H](O)[C@@H]2OC(=O)c1ccccc1 (some centres undefined) | 96% | 31.4% | 9.8% | 90.5% | 30% | – | – | – | –
